{
  "source": "PubChem BioAssay AID1656",
  "about": "(Sanford-Burnham Center for Chemical Genomics, 2009)",
  "note": "Among all 240,000 compounds or so, about 950 (0.4%) were called active.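 Rule for the calls: active = lipid droplet intensity inhibited by at least 50%, with more than 500 cells counted; inconclusive = wells with under 300 cells, treated as cytotoxic; inactive = the rest.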 Many of the other results were omitted from the sample, so actives are more common in it than they were.",
  "data": [
    {"experiment": "oleate-induced lipid droplet accumulation in AML12 cells – imaging, high-throughput imaging, BODIPY stain, primary screen (AID 1656);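 for cell count: cells counted across two imaged fields per well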", "settings": "AML12 mouse hepatocytes, oleate lipid droplets, at 6.5 µM; cell count: measured here: cell count, cytotoxicity flag; inhibition: stronger effect = higher value", "outline": "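System: AML12 hepatocytes (mouse). Probe or stimulus: oleic acid at 100 µM to induce lipid droplet formation. Times: overnight treatment with compound plus oleate. Detection: Image-based BODIPY and DAPI two-channel analysis. Evaluation: percent inhibition of filter-corrected integrated lipid droplet intensity per well.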", "units": {"cell count": "cells"}, "values": [
      {"smiles": "CCSc1nsc(NC(=O)Nc2ccccc2OC)n1", "cell count": 808, "inhibition": "-10.6% (inactive)"},
      {"smiles": "Cc1ccc(C)c(S(=O)(=O)N2CCCOC2CNC(=O)C(=O)NC2CCCCC2)c1", "note": "(stereo not given)", "cell count": 690, "inhibition": "-1.2% (inactive)"},
      {"smiles": "COc1ccc(NC(=O)CN2C(=O)COc3ccc(S(=O)(=O)N4CCOCC4)cc32)c(OC)c1", "cell count": 694, "inhibition": "-1.6% (inactive)"},
      {"smiles": "Cc1ccc(-n2nc3c(=O)n(C(C)C(=O)NCc4ccc5c(c4)OCO5)nc(C)c3c2C)cc1", "note": "(stereo not given)", "cell count": 665, "inhibition": "15.4% (inactive)"},
      {"smiles": "CCN(CCCNC(=O)CSc1cc(=O)n(C)c2cc(Cl)ccc12)Cc1ccccc1", "cell count": 704, "inhibition": "18.8% (inactive)"},
      {"smiles": "Cc1ccc(N2C(=O)C(NC(=O)c3c(F)cccc3F)(C(F)(F)F)C3=C2CC(C)(C)CC3=O)cc1", "note": "(stereo not given)", "cell count": 635, "inhibition": "63.8% (active)"},
      {"smiles": "O=C(Nc1ccc(F)cc1)c1ccc(S(=O)(=O)NCc2cccnc2)cc1", "cell count": 806, "inhibition": "-51.8% (inactive)"},
      {"smiles": "COc1ccc(C(=O)NC2CC(C)(C)Cc3c2cnn3-c2ccccc2C)o1", "note": "(stereo not given)", "cell count": 621, "inhibition": "-21% (inactive)"},
      {"smiles": "C=CCSc1nnc(N2C(=O)C(O)=C(C(=O)c3ccco3)C2c2ccc(F)cc2)s1", "note": "(stereo not given)", "cell count": 710, "inhibition": "-21.4% (inactive)"},
      {"smiles": "O=C(c1ccccc1)N1CCC(CC2CC(c3ccc(Cl)cc3)=NO2)(C(=O)NCC2CCCCC2)CC1", "note": "(stereo not given)", "cell count": 817, "inhibition": "-15.1% (inactive)"},
      {"smiles": "CCOc1ccc(CCNC(=O)Nc2ccccc2)cc1OCC", "cell count": 809, "inhibition": "118% (active)"},
      {"smiles": "O=S(=O)(c1ccc(Cl)cc1)c1nc(-c2ccco2)oc1N1CCCCC1", "cell count": 633, "inhibition": "-18% (inactive)"},
      {"smiles": "Cc1cc(C(=O)NC2CCCc3c2cnn3-c2cccc(C)c2C)c(C)o1", "note": "(stereo not given)", "cell count": 865, "inhibition": "59.9% (active)"},
      {"smiles": "CCCCN(CCCC)CCCNC(=O)CN1C(=O)COc2ccc(S(=O)(=O)N3CCC(C)CC3)cc21", "cell count": 789, "inhibition": "10.1% (inactive)"},
      {"smiles": "O=C(/C=C/c1ccc([N+](=O)[O-])o1)NNC(=O)c1ccc(F)cc1", "cell count": 473, "inhibition": "-82% (inactive)"},
      {"smiles": "CCC1=Nc2cc(C(=O)NCCN3CCCC3)ccc2Sc2ccc(C)cc21", "cell count": 726, "inhibition": "4.6% (inactive)"},
      {"smiles": "COc1ccc(N(Cc2cc3ccc(C)cc3[nH]c2=O)S(=O)(=O)c2ccccc2)cc1", "cell count": 764, "inhibition": "-6.7% (inactive)"},
      {"smiles": "CC(NC(=O)CNC(=O)Cc1cccc2ccccc12)c1ccc(S(N)(=O)=O)cc1", "note": "(stereo not given)", "cell count": 734, "inhibition": "13.3% (inactive)"},
      {"smiles": "CNC[C@H](CC1CCCCC1)NC[C@H](NCCC1CCCC1)[C@H](C)O", "cell count": 688, "inhibition": "1.2% (inactive)"},
      {"smiles": "CCOc1cc(NC(=O)Nc2ccccc2)c(OCC)cc1NC(=O)CC", "cell count": 783, "inhibition": "4.2% (inactive)"},
      {"smiles": "Cc1cc(N2CCN(c3ccccc3)CC2)nc(N2CCOCC2)n1", "cell count": 649, "inhibition": "-5.7% (inactive)"},
      {"smiles": "CCCc1cc(=O)oc2cc(OCC(=O)Nc3ccc(CN4CCOCC4)cc3)c(Cl)cc12", "cell count": 636, "inhibition": "-0.7% (inactive)"},
      {"smiles": "O=C(CN1CCOCC1)Nc1ccccc1", "cell count": 743, "inhibition": "1.4% (inactive)"},
      {"smiles": "CCOC(=O)CC1C(=O)NCCN1c1nc2c(C)cccn2c(=O)c1/C=C1\\SC(=S)N(C(C)CC)C1=O", "note": "(stereo not given)", "cell count": 696, "inhibition": "36.8% (inactive)"},
      {"smiles": "CCn1c(=S)sc2c(=O)n(CC(=O)Nc3cccc(Br)c3)c(C)nc21", "cell count": 740, "inhibition": "8.5% (inactive)"},
      {"smiles": "CN(C(=O)c1cc2c(=O)n3ccccc3nc2s1)C1CCCCC1", "cell count": 654, "inhibition": "-14.1% (inactive)"},
      {"smiles": "O=C(c1ccc(F)cc1)N1CCCC(C(=O)N2CCCCC2)C1", "note": "(stereo not given)", "cell count": 708, "inhibition": "-8.5% (inactive)"},
      {"smiles": "COC(=O)C1=CN(c2ccc(F)c(F)c2)C=C(C(=O)OC)C1c1ccc([N+](=O)[O-])cc1", "cell count": 825, "inhibition": "-1.4% (inactive)"},
      {"smiles": "CC(=O)c1ccc(NC(=O)c2sc3nc4n(c(=O)c3c2C)CCCCC4)cc1", "cell count": 749, "inhibition": "9.9% (inactive)"},
      {"smiles": "Cc1cccc(N2CCN(C(=O)c3cccc(N4C(=O)C5C6C=CC(C6)C5C4=O)c3)CC2)c1C", "note": "(stereo not given)", "cell count": 793, "inhibition": "-0.4% (inactive)"},
      {"smiles": "Cc1ccc(Nc2ccc(C(N)=O)cc2[N+](=O)[O-])cc1", "cell count": 630, "inhibition": "-6.1% (inactive)"},
      {"smiles": "COc1ccc(C(C(=O)NC(C)(C)C)N(Cc2ccc(F)cc2)C(=O)CCC(=O)Nc2cc(C)on2)cc1", "note": "(stereo not given)", "cell count": 757, "inhibition": "96.7% (active)"},
      {"smiles": "Cc1cccnc1CC(C)NC(=O)c1cc(COc2cncc(Cl)c2)on1", "note": "(stereo not given)", "cell count": 704, "inhibition": "3.6% (inactive)"},
      {"smiles": "COc1ccccc1N1CCN(S(=O)(=O)c2ccc3c(c2)NC(=O)CS3)CC1", "cell count": 687, "inhibition": "-12.7% (inactive)"},
      {"smiles": "CN(C)c1ccc(/C=N/Nc2cc(N3CCOCC3)nc(N3CCOCC3)n2)cc1", "cell count": 716, "inhibition": "-2.2% (inactive)"},
      {"smiles": "O=C(CCCN1C(=O)/C(=C\\c2ccco2)SC1=S)Nc1cccc2ccccc12", "cell count": 553, "inhibition": "-6.6% (inactive)"},
      {"smiles": "Cc1cc(C(=O)Cn2cnc3cc([N+](=O)[O-])ccc3c2=O)c(C)n1CC1CCCO1", "note": "(stereo not given)", "cell count": 680, "inhibition": "-0.6% (inactive)"},
      {"smiles": "CCCC(=O)Nc1nnc(-c2ccccc2)o1", "cell count": 702, "inhibition": "4.2% (inactive)"},
      {"smiles": "COc1cccc(N2CCN(c3ccc4nnc(CCC(=O)N5CCN(C)CC5)n4n3)CC2)c1", "cell count": 633, "inhibition": "-28.1% (inactive)"},
      {"smiles": "O=S(=O)(c1ccc(Br)cc1)c1nc(-c2ccccc2)oc1N1CCOCC1", "cell count": 610, "inhibition": "-17.8% (inactive)"}
    ]}
  ]
}
